Results: ChEMBL document CHEMBL3046654, “Penoxsulam--structure-activity relationships of triazolopyrimidine sulfonamides” (Bioorg Med Chem, 2009)

How the values were obtained:
Pontederia vaginalis [1] = assay: Post-emergence herbicidal activity against three-leaf stage Monochoria vaginalis under green-house condition by water injection treatment method; type: functional
In short: (§1)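 Greenhouse paddy test. Seed was sown on saturated Metro Mix, covered with about 0.5 cm mix and held 48 h dark at 30 °C, 95% RH; about 15 d from seed soaking to treatment. Treatment solution was injected into the water. Rates were set per pot surface area, with serial rates made by halving the volume delivered. Held at 16 h day length, 29 °C.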

Echinochloa crus-galli [2] = assay: Post-emergence herbicidal activity against 3-4-leaf stage Echinochloa crus-galli (barnyard grass) under field condition by foliar application method; type: functional
Oryza sativa [3] = assay: Phytotoxicity against three to four-leaf stage japonica Oryza sativa (rice) under field condition by foliar application method; type: organism-based; settings: in vivo
[4] = tested on: Schoenoplectiella juncoides; assay: Post-emergence herbicidal activity against two to three-leaf stage Schoenoplectiella juncoides under field condition by foliar application method; type: functional
Echinochloa crus-galli [5] = assay: Post-emergence herbicidal activity against 2-3-leaf stage Echinochloa crus-galli (barnyard grass) under field condition by foliar application method; type: functional
Oryza sativa [6] = assay: Phytotoxicity against two to three-leaf stage indica Oryza sativa (rice) under field condition by foliar application method; type: organism-based; settings: in vivo
[7] = tested on: Schoenoplectiella juncoides; assay: Post-emergence herbicidal activity against three-leaf stage Schoenoplectiella juncoides under field condition by water injection treatment method; type: functional
In short: (§2)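 Field trials: water-injected treatment applied to transplanted japonica rice and to weeds at the three-leaf stage, under rice-growing conditions in several countries.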

Pontederia vaginalis [8] = assay: Post-emergence herbicidal activity against three-leaf stage Monochoria vaginalis under field condition by water injection treatment method; type: functional; in short: as §2
Oryza sativa [9] = assay: Phytotoxicity against three-leaf stage Oryza sativa (rice) under field condition by water injection treatment method; type: organism-based; in short: as §2
Echinochloa crus-galli [10] = assay: Post-emergence herbicidal activity against three-leaf stage Echinochloa crus-galli (barnyard grass) under field condition by water injection treatment method; type: functional; in short: as §2
Cyperus difformis = assay: Post-emergence herbicidal activity against three-leaf stage Cyperus difformis under green-house condition by water injection treatment method; type: functional; in short: as §1
[11] = tested on: Schoenoplectiella juncoides; assay: Post-emergence herbicidal activity against three-leaf stage Schoenoplectiella juncoides under green-house condition by water injection treatment method; type: functional; in short: as §1
Echinochloa crus-galli [12] = assay: Post-emergence herbicidal activity against three-leaf stage Echinochloa crus-galli (barnyard grass) under green-house condition by water injection treatment method; type: functional; in short: as §1
Oryza sativa [13] = assay: Phytotoxicity against three-leaf stage Oryza sativa (rice) under green-house condition by water injection treatment method; type: organism-based; in short: as §1
Sesbania herbacea = assay: Post-emergence herbicidal activity against three to four-leaf stage Sesbania herbacea under field condition by foliar application method; type: functional
Ipomoea hederacea = assay: Post-emergence herbicidal activity against Ipomoea hederacea (ivy-leaved morning glory) compound treated as foliar application measured after 2 weeks; type: functional
In short: (§3)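 Greenhouse post-emergence foliar screen in 64 cm² pots. Seed treatments were used on some species to aid germination. Plants were grown 7–21 days at 23–29 °C day/22–28 °C night under a 15 h photoperiod. Sprayed at 2–12 cm height and the 1–4 true leaf stage.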

Veronica hederifolia = assay: Post-emergence herbicidal activity against Veronica hederifolia compound treated as foliar application measured after 2 weeks; type: functional; in short: as §3
Abutilon theophrasti = assay: Post-emergence herbicidal activity against Abutilon theophrasti (velvetleaf) compound treated as foliar application measured after 2 weeks; type: functional; in short: as §3
Amaranthus retroflexus = assay: Post-emergence herbicidal activity against Amaranthus retroflexus compound treated as foliar application measured after 2 weeks; type: functional; in short: as §3
Ipomoea = assay: Post-emergence herbicidal activity against Ipomoea spp. compound treated as foliar application measured after 2 weeks; type: functional; in short: as §3
Helianthus = assay: Post-emergence herbicidal activity against Helianthus spp. compound treated as foliar application measured after 2 weeks; type: functional; in short: as §3
Chenopodium album = assay: Post-emergence herbicidal activity against Chenopodium album compound treated as foliar application measured after 2 weeks; type: functional; in short: as §3
Datura stramonium = assay: Post-emergence herbicidal activity against Datura stramonium compound treated as foliar application measured after 2 weeks; type: functional; in short: as §3
Xanthium strumarium = assay: Post-emergence herbicidal activity against Xanthium strumarium (cocklebur) compound treated as foliar application measured after 2 weeks; type: functional; in short: as §3
Avena fatua = assay: Post-emergence herbicidal activity against Avena fatua compound treated as foliar application measured after 2 weeks; type: functional; in short: as §3
Oryza sativa [14] = assay: Phytotoxicity against Oryza sativa (rice); type: organism-based; settings: in vivo
Digitaria sanguinalis = assay: Post-emergence herbicidal activity against Digitaria sanguinalis (hairy crabgrass) compound treated as foliar application measured after 2 weeks; type: functional; in short: as §3
Sorghum halepense = assay: Post-emergence herbicidal activity against Sorghum halepense (Johnson grass) compound treated as foliar application measured after 2 weeks; type: functional; in short: as §3
Setaria faberi = assay: Post-emergence herbicidal activity against Setaria faberi (Giant Foxtail) compound treated as foliar application measured after 2 weeks; type: functional; in short: as §3
Echinochloa crus-galli [15] = assay: Post-emergence herbicidal activity against Echinochloa crus-galli (barnyard grass) compound treated as foliar application measured after 2 weeks; type: functional; in short: as §3
Alopecurus = assay: Post-emergence herbicidal activity against Alopecurus spp. compound treated as foliar application measured after 2 weeks; type: functional; in short: as §3
Fallopia convolvulus = assay: Post-emergence herbicidal activity against Fallopia convolvulus compound treated as foliar application measured after 2 weeks; type: functional; in short: as §3
Stellaria media = assay: Post-emergence herbicidal activity against Stellaria media compound treated as foliar application measured after 2 weeks; type: functional; in short: as §3
[16] = Inhibition of acetolactatae synthase; settings: read-out: I50
In short: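 Barley ALS: etiolated shoots of 5–6 d old Hector Spring barley homogenized at 0–4 °C in 20 mM HEPES pH 7.2, 1 mM EDTA, 5 mM DTT, then 33% (NH4)2SO4 cut. Reaction: 20 mM HEPES pH 7.2, 5 mM MgCl2, 0.25 mM TPP, FAD, 22.5 mM pyruvate, 0.7% DMSO final, 37 °C, 30 min. Acid decarboxylation to acetoin, then creatine/1-naphthol colour read at 530 nm. Reported as I50 (nM).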

Row | SMILES | GR80 (Pontederia vaginalis [1]) | GR80 (Ipomoea hederacea) | GR80 (Veronica hederifolia) | GR80 (Abutilon theophrasti) | GR80 (Amaranthus retroflexus) | GR80 (Ipomoea) | GR80 (Helianthus) | GR80 (Chenopodium album) | GR80 (Datura stramonium) | GR80 (Xanthium strumarium) | GR80 (Avena fatua) | GR20 (Oryza sativa [14]) | GR80 (Digitaria sanguinalis) | GR80 (Sorghum halepense) | GR80 (Setaria faberi) | GR80 (Echinochloa crus-galli [15]) | GR80 (Alopecurus) | GR80 (Fallopia convolvulus) | GR80 (Stellaria media) | IC50 [16] | also measured
1 | COc1cnc(OC)n2nc(NS(=O)(=O)c3c(OCC(F)F)cccc3C(F)(F)F)nc12 [PENOXSULAM] | <2 gAi/ha |  |  |  |  |  |  |  |  |  |  |  |  |  |  |  |  |  |  |  | GR80 (Echinochloa crus-galli [2]): 9 gAi/ha; GR10 (Oryza sativa [3]): 65 gAi/ha; GR80 [4]: 6 gAi/ha; GR80 (Echinochloa crus-galli [5]): 7 gAi/ha; GR10 (Oryza sativa [6]): > 70 gAi/ha; GR80 [7]: 9 gAi/ha; GR80 (Pontederia vaginalis [8]): 6 gAi/ha; GR10 (Oryza sativa [9]): 35 gAi/ha; GR80 (Echinochloa crus-galli [10]): 26 gAi/ha; GR80 (Cyperus difformis): 14 gAi/ha; GR80 [11]: 12 gAi/ha; GR80 (Echinochloa crus-galli [12]): 12 gAi/ha; GR20 (Oryza sativa [13]): 75 gAi/ha; GR80 (Sesbania herbacea): 7 gAi/ha
2 | COc1cnc(OC)n2nc(NS(=O)(=O)c3c(OCC(F)(F)F)cccc3C(F)(F)F)nc12 | 5 gAi/ha |  |  |  |  |  |  |  |  |  |  |  |  |  |  |  |  |  |  |  | GR80 (Cyperus difformis): 36 gAi/ha; GR80 [11]: 21 gAi/ha; GR80 (Echinochloa crus-galli [12]): 19 gAi/ha; GR20 (Oryza sativa [13]): 51 gAi/ha
3 | CCOc1cccc(C(F)(F)F)c1S(=O)(=O)Nc1nc2c(OC)cnc(OC)n2n1 | 1 gAi/ha | 2 ppm | 2 ppm | 2 ppm | 2 ppm | 2 ppm | 2 ppm | 2 ppm | 2 ppm | 2 ppm | 191 ppm | 250 ppm | 191 ppm | 191 ppm | 191 ppm | 4 ppm | 191 ppm | 2 ppm | 2 ppm |  | GR80 [11]: 3 gAi/ha; GR80 (Echinochloa crus-galli [12]): 1 gAi/ha; GR20 (Oryza sativa [13]): 1 gAi/ha
4 | COc1nccc2nc(NS(=O)(=O)c3c(Cl)cccc3Cl)nn12 |  | 475 ppm | 475 ppm | 475 ppm | 475 ppm | 475 ppm | 475 ppm | 475 ppm | 475 ppm | 475 ppm | 500 ppm | 500 ppm | 500 ppm | 500 ppm | 500 ppm | 500 ppm | 500 ppm | 475 ppm | 475 ppm | 1040 nM | 
5 | CCOc1cnc(OC)n2nc(NS(=O)(=O)c3c(Cl)cccc3Cl)nc12 |  | 216 ppm | 216 ppm | 216 ppm | 216 ppm | 216 ppm | 216 ppm | 216 ppm | 216 ppm | 216 ppm | 250 ppm | 250 ppm | 250 ppm | 250 ppm | 250 ppm | 250 ppm | 250 ppm | 216 ppm | 216 ppm | 2 nM | 
6 | COc1nc(F)cc2nc(NS(=O)(=O)c3c(Cl)cccc3Cl)nn12 |  | 62 ppm | 62 ppm | 62 ppm | 62 ppm | 62 ppm | 62 ppm | 62 ppm | 62 ppm | 62 ppm | 8 ppm | 8 ppm | 8 ppm | 8 ppm | 8 ppm | 8 ppm | 8 ppm | 62 ppm | 62 ppm | 27 nM | 
7 | COc1cc2nc(NS(=O)(=O)c3c(Cl)cccc3Cl)nn2c(OC)n1 |  | >1000 ppm | >1000 ppm | >1000 ppm | >1000 ppm | >1000 ppm | >1000 ppm | >1000 ppm | >1000 ppm | >1000 ppm | >1000 ppm | > 1000 ppm | >1000 ppm | >1000 ppm | >1000 ppm | >1000 ppm | >1000 ppm | >1000 ppm | >1000 ppm | 195 nM | 
8 | COc1cnc(OC)n2nc(NS(=O)(=O)c3c(OC(CF)CF)cccc3C(F)(F)F)nc12 | 1 gAi/ha |  |  |  |  |  |  |  |  |  |  |  |  |  |  |  |  |  |  |  | GR80 [4]: 20 gAi/ha; GR80 (Echinochloa crus-galli [5]): 15 gAi/ha; GR10 (Oryza sativa [6]): > 70 gAi/ha; GR80 [7]: 15 gAi/ha; GR80 (Pontederia vaginalis [8]): 12 gAi/ha; GR10 (Oryza sativa [9]): 70 gAi/ha; GR80 (Echinochloa crus-galli [10]): 35 gAi/ha; GR80 (Cyperus difformis): 31 gAi/ha; GR80 [11]: 9 gAi/ha; GR80 (Echinochloa crus-galli [12]): 14 gAi/ha; GR20 (Oryza sativa [13]): 140 gAi/ha
9 | COc1ncc(F)c2nc(NS(=O)(=O)c3c(Cl)cccc3Cl)nn12 |  | 19 ppm | 19 ppm | 19 ppm | 19 ppm | 19 ppm | 19 ppm | 19 ppm | 19 ppm | 19 ppm | >125 ppm | > 125 ppm | >125 ppm | >125 ppm | >125 ppm | >125 ppm | >125 ppm | 19 ppm | 19 ppm | 12 nM | 
